# Sampled rows, rich in hits. Any-hit rate of the full collection: about 2%.
# SR-BI HDL uptake: inhibitors of mouse SR-BI mediated HDL lipid uptake; Q61009; ldlA[mSR-BI] CHO cells, DiI-HDL uptake fluorescence, 3 h; inhibition, % at 12.5 µM; 320,000 tested, 0.96% active;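 active = mean replicate inhibition of at least 70% and a set share of replicates each scoring 70 or more; inconclusive = meets just one of the two criteria; inactive = fails both criteria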;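 note: 0% = median of neutral control wells and 100% = median of positive control wells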
# Target sequence (Q61009 whole entry, looked up): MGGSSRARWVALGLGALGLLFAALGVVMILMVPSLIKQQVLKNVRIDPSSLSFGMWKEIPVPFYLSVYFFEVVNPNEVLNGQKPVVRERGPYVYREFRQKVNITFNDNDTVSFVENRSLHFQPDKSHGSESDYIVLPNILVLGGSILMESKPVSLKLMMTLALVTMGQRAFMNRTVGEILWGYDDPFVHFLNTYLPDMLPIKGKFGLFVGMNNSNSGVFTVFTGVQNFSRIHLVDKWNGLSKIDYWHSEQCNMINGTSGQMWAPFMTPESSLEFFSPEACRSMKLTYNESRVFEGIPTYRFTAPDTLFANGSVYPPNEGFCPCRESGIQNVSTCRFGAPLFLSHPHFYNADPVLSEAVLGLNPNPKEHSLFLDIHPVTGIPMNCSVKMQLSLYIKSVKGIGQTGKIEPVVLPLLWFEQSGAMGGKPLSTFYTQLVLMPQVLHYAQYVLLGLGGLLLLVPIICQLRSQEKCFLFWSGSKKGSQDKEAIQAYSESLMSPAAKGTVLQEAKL
# CDK5 p35 inh: blocks human CDK5/p35 kinase activity | Recombinant CDK5/p35, ADP-Glo luminescence, 60 min | AID 488839 | inhibition, % at 10 µM | 330,000 tested, 0.01% active;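 active = highest replicate inhibition of at least 50% and at least 75% of replicates reaching 50%; inconclusive = only one of the two criteria met; inactive = both criteria failed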;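 note: plate controls were DMSO neutral control for no effect and GW8510 at 10 µM for full effect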
# SR-BI uptake up: SR-BI HDL lipid transfer activation | CHO ldlA[mSR-BI] cells, DiI-HDL uptake fluorescence, 3 h; 100 = double the neutral-control signal | activation, % at 12.5 µM | 320,000 tested, 0.096% active | AID 504775;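 active = mean replicate activation of at least 60% and every replicate at or above 60%; inconclusive = mean or all-replicate condition met, but not both; inactive = mean below 60% and not all replicates reaching 60%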;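 note: 0% = median plate neutral-control signal and 100% = twice that signal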
#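 Test system: SR-BI-overexpressing, LDLR-lacking CHO cells. Measured by: DiI fluorescence, bottom read. Medium: Ham's F12 with 0.5% BSA, HEPES 25 mM, pH 7.4. Timing: 3 h uptake period with compound, 37 °C.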
# dFosB act-1: mouse delta FosB homodimer activation | P13346 | purified delta FosB, TAMRA-CDK5 oligo fluorescence polarization; percent of positive-control signal above neutral wells | activation, % at 25 µM | 340,000 tested, 0.99% active;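 active = mean activation above about 17%, with every replicate also reaching it, limit read from the data, passing the limit was not always enough; inconclusive = only one of the two conditions met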
# dFosB act-2: activators of mouse delta FosB homodimer DNA binding | shares compounds with dFosB act-1 | purified delta FosB, TAMRA-CDK5 oligo fluorescence polarization; normalised: neutral wells 0, positive control 100 | activation, % at 24.9 µM | 2,400 tested, under 10 active;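 active = highest replicate activation at or above 34% and every replicate reaching that threshold; inconclusive = meets only one of the two criteria; inactive = meets neither criterion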;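 note: higher polarization means more probe DNA bound by delta FosB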
# * hit, by the source's call; ? = inconclusive; . = no result given.
SMILES,SR-BI HDL uptake,CDK5 p35 inh,SR-BI uptake up,dFosB act-1,dFosB act-2
N#CCSc1ccc2nc(-c3ccccc3)cn2n1,-9,2,9,-17,.
CCOc1ccc(-c2nnc3ccc(SCC(=O)Nc4nc5ccc(C)cc5s4)nn23)cc1,47,0,-47,42*,0
O=C(COC(=O)c1ccc2c(c1)C(=O)N(Cc1ccncc1)C2=O)Nc1cccc2ccccc12,-14,1,14,27*,6
O=C(CCNC(=O)c1ccc([N+](=O)[O-])cc1)NC1CCCc2ccccc21 (stereo not drawn),23,1,-23,2,.
CCCCCc1cc(=O)oc2c(C(CCN3CCCC(C)C3)c3ccc4c(c3)OCO4)c(OC)cc(OC)c12 (stereo not drawn),8,0,-8,32*,1
O=C(Cn1nnc(-c2ccc(CN3CCOCC3)cc2)n1)Nc1nc(-c2ccccc2)cs1,22,-2,-22,25*,-4
CC(C)C(OC(=O)c1cc2c(s1)CCCCC2)C(=O)NC(N)=O (stereo not drawn),25,-2,-25,26*,5
CCC[C@H](CN[C@@H](CNC)[C@H](C)CC)NCCc1cc(C(F)(F)F)cc(C(F)(F)F)c1,-36,1,36,14,.
CCOCC(=O)OCC(=O)NC12CC3CC(CC(C3)C1)C2,-18,-1,18,3,.
CC(=O)Nc1ccc(NC(=O)CSc2nc(N)c(NC(=O)c3ccccc3F)c(=O)[nH]2)cc1,-21,-2,21,17*,-1
c1ccc(-c2nc(N3CCOCC3)cc(N3CCOCC3)n2)cc1,39,0,-39,-4,.
CC(C)NC(=O)NC(=O)COc1ccc(Br)cc1Br,-13,-4,13,-5,.
COc1ccc(Cn2c(CCC(=O)Nc3ccc(C)c(C)c3)nc3cccnc32)cc1,25,0,-25,18*,-8
Nc1nc(N)c2nc(-c3ccccc3)c(N)nc2n1,-7,-1,7,19*,0
Nc1c(C(=O)NCc2ccc3c(c2)OCO3)nnn1CC(=O)Nc1ccc(Br)cc1,11,1,-11,51*,5
COc1ccc(C(=O)Nn2c(SCC(=O)N3CCC(C)CC3)nc3ccccc3c2=O)cc1,-17,-1,17,29*,3
CCN1C[C@@H]2[C@@H]3C(=O)N(Cc4ccccc4)C(=O)[C@@H]3[C@](Cc3ccccc3)(C(=O)OC)N2C1=NC,2,-5,-2,4,.
O=C(Nc1nc2ccc(F)cc2s1)c1ccc(N2CCCC2=O)cc1,36,2,-36,25*,0
O=C(NC1CCCCC1)c1cc(S(=O)(=O)N2CCCCC2)ccc1N1CCOCC1,-26,-3,26,-5,.
O=C(NCc1ccccn1)C1CCN(S(=O)(=O)c2ccccc2F)CC1,-28,1,28,-1,.
COc1ccc(-c2cnnn2-c2ccc([N+](=O)[O-])cc2)cc1,13,-2,-13,-13,.
NC(=O)CCN1CCN(C(=O)c2ccc3nc(Cc4cccc(Cl)c4)oc3c2)CC1,-19,0,19,-5,.
CCN(C(=O)COC(=O)CC1CCCCC1)c1c(N)n(Cc2ccccc2)c(=O)[nH]c1=O,-4,0,4,5,.
O=C(Cn1nnc2c(cnn2-c2ccccc2)c1=O)NCc1cccs1,6,-1,-6,38*,5
O=C(NCc1ccccc1Cl)C1CCC(CNc2nc(=S)[nH]c3ccccc23)CC1 (stereo not drawn),60,0,-60,71*,1
SMILES,SR-BI HDL uptake,CDK5 p35 inh,SR-BI uptake up,dFosB act-1,dFosB act-2
Cc1ccc(-c2[nH]ncc2/C=N/n2c(COc3ccccc3)nc3ccccc3c2=O)cc1,25,-3,-25,6,.
Cc1cccn2c(=O)nc(SCC(=O)NC3CCCCC3)nc12,3,1,-3,-5,.
Cc1ccc(S(=O)(=O)N(Cc2ccc(C(F)(F)F)cc2)C(=O)N2CCN(C)CC2)cc1,-21,1,21,-6,.
Cc1ccc(CCC(=O)Nc2ccc(C)c(C)c2)o1,6,0,-6,-7,.
O=C(Nc1ccc(NC(=O)c2ccc3c(c2)OCCO3)cc1)c1ccccc1,66,-7,-66,35*,1
CCCCN(CC)CCNC(=S)Nc1ccc2nc(N3CCN(C)CC3)cc(C)c2c1,-9,1,9,21*,-3
